# Measured values: ChEMBL document CHEMBL4689842, “EUbOPEN Chemogenomics Library wave 1” (2021)
# Tests used:
# Format in all cases: toxicity, cell-based
# U2OS [1] = test: Multiplex assay against U2OS; settings: human
# In short: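 Cells stained live at seeding with Hoechst33342, BioTracker Green Microtubule Cytoskeleton Dye, MitoTracker Red and Annexin V Alexa Fluor 680 were imaged on a CQ1 microscope at 37°C and 5% CO2 after compound addition. Their classification by CellPathfinder machine-learning gating ran from Hoechst high-intensity objects versus normal cells, to healthy, pyknosed or fragmented nuclei among normal cells, to mitotic or apoptotic among pyknosed cells. Tubulin, mitochondrial-mass and membrane-permeability phenotypes are per cents of healthy-nucleus cells.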
# HEK-293T = test: Incucyte cell viability with HEK293T; settings: human, 10 µM, compound concentration 10 uM; note: filed as whole numbers so only -1 and 0 and 1 occur
# U2OS [2] = test: Incucyte cell viability with U2OS; settings: human, 10 µM, compound concentration 10 uM; note: filed as whole numbers so only -1 and 0 and 1 occur
# [3] = 12 h, 1 µM, compound concentration 1 uM, replicate 1
# [4] = 12 h, 1 µM, compound concentration 1 uM, replicate 2
# [5] = 12 h, 10 µM, compound concentration 10 uM, replicate 1
# [6] = 12 h, 10 µM, compound concentration 10 uM, replicate 2
# [7] = 24 h, 1 µM, compound concentration 1 uM, replicate 1
# [8] = 24 h, 1 µM, compound concentration 1 uM, replicate 2
# [9] = 24 h, 10 µM, compound concentration 10 uM, replicate 1
# [10] = 24 h, 10 µM, compound concentration 10 uM, replicate 2
# [11] = 48 h, 1 µM, compound concentration 1 uM, replicate 1
# [12] = 48 h, 1 µM, compound concentration 1 uM, replicate 2
# [13] = 48 h, 10 µM, compound concentration 10 uM, replicate 1
# [14] = 48 h, 10 µM, compound concentration 10 uM, replicate 2
# [15] = 0 h, replicate number 1, timepoint 0 hours
# [16] = 6 h, replicate number 1, timepoint 6 hours
# [17] = 12 h, replicate number 1, timepoint 12 hours
# [18] = 18 h, replicate number 1, timepoint 18 hours
# [19] = 24 h, replicate number 1, timepoint 24 hours
smiles,measurement,setting,value
CC(/C=C1\SC(=S)N(CCCC(=O)Nc2ccc(C(=O)O)c(O)c2)C1=O)=C\c1ccccc1,Population Apoptotic (%),U2OS [1]; [3],53%
same,Population Fragmented Nuclei (%),U2OS [1]; [3],8%
same,Population Healthy Nuclei (%),U2OS [1]; [3],77%
same,Population Hoechst High Intensity Objects (%),U2OS [1]; [3],3%
same,Population Membrane Permeable-Phenotype (%),U2OS [1]; [3],7%
same,Population Mitochondria Different-Phenotype (%),U2OS [1]; [3],5%
same,Population Mitotic Cells (%),U2OS [1]; [3],46%
same,Population Normal (%),U2OS [1]; [3],96%
same,Population Pyknosed Nuclei (%),U2OS [1]; [3],13%
same,Population Tubulin-Different-Phenotype (%),U2OS [1]; [3],13%
same,Total Cell Count,U2OS [1]; [3],154
same,Population Apoptotic (%),U2OS [1]; [4],33%
same,Population Fragmented Nuclei (%),U2OS [1]; [4],10%
same,Population Healthy Nuclei (%),U2OS [1]; [4],81%
same,Population Hoechst High Intensity Objects (%),U2OS [1]; [4],6%
same,Population Mitochondria Different-Phenotype (%),U2OS [1]; [4],7%
same,Population Mitotic Cells (%),U2OS [1]; [4],66%
same,Population Normal (%),U2OS [1]; [4],93%
same,Population Pyknosed Nuclei (%),U2OS [1]; [4],7%
same,Population Tubulin-Different-Phenotype (%),U2OS [1]; [4],7%
same,Total Cell Count,U2OS [1]; [4],65
same,Population Apoptotic (%),U2OS [1]; [5],42%
same,Population Fragmented Nuclei (%),U2OS [1]; [5],7%
same,Population Healthy Nuclei (%),U2OS [1]; [5],86%
same,Population Hoechst High Intensity Objects (%),U2OS [1]; [5],9%
same,Population Membrane Permeable-Phenotype (%),U2OS [1]; [5],9%
same,Population Mitochondria Different-Phenotype (%),U2OS [1]; [5],5%
same,Population Mitotic Cells (%),U2OS [1]; [5],57%
same,Population Normal (%),U2OS [1]; [5],90%
same,Population Pyknosed Nuclei (%),U2OS [1]; [5],5%
same,Population Tubulin-Different-Phenotype (%),U2OS [1]; [5],8%
same,Total Cell Count,U2OS [1]; [5],117
same,Population Apoptotic (%),U2OS [1]; [6],44%
same,Population Fragmented Nuclei (%),U2OS [1]; [6],17%
same,Population Healthy Nuclei (%),U2OS [1]; [6],72%
same,Population Hoechst High Intensity Objects (%),U2OS [1]; [6],7%
same,Population Membrane Permeable-Phenotype (%),U2OS [1]; [6],6%
same,Population Mitochondria Different-Phenotype (%),U2OS [1]; [6],6%
same,Population Mitotic Cells (%),U2OS [1]; [6],55%
same,Population Normal (%),U2OS [1]; [6],92%
same,Population Pyknosed Nuclei (%),U2OS [1]; [6],10%
same,Population Tubulin-Different-Phenotype (%),U2OS [1]; [6],9%
same,Total Cell Count,U2OS [1]; [6],88
same,Population Apoptotic (%),U2OS [1]; [7],53%
same,Population Fragmented Nuclei (%),U2OS [1]; [7],6%
same,Population Healthy Nuclei (%),U2OS [1]; [7],83%
same,Population Hoechst High Intensity Objects (%),U2OS [1]; [7],4%
same,Population Membrane Permeable-Phenotype (%),U2OS [1]; [7],5%
same,Population Mitochondria Different-Phenotype (%),U2OS [1]; [7],9%
same,Population Mitotic Cells (%),U2OS [1]; [7],46%
same,Population Normal (%),U2OS [1]; [7],95%
same,Population Pyknosed Nuclei (%),U2OS [1]; [7],10%
same,Population Tubulin-Different-Phenotype (%),U2OS [1]; [7],5%
same,Total Cell Count,U2OS [1]; [7],151
same,Population Apoptotic (%),U2OS [1]; [8],54%
same,Population Fragmented Nuclei (%),U2OS [1]; [8],12%
same,Population Healthy Nuclei (%),U2OS [1]; [8],76%
same,Population Hoechst High Intensity Objects (%),U2OS [1]; [8],6%
same,Population Membrane Permeable-Phenotype (%),U2OS [1]; [8],4%
same,Population Mitochondria Different-Phenotype (%),U2OS [1]; [8],10%
same,Population Mitotic Cells (%),U2OS [1]; [8],45%
same,Population Normal (%),U2OS [1]; [8],93%
same,Population Tubulin-Different-Phenotype (%),U2OS [1]; [8],12%
same,Total Cell Count,U2OS [1]; [8],64
same,Population Apoptotic (%),U2OS [1]; [9],36%
same,Population Fragmented Nuclei (%),U2OS [1]; [9],11%
same,Population Healthy Nuclei (%),U2OS [1]; [9],81%
same,Population Hoechst High Intensity Objects (%),U2OS [1]; [9],5%
same,Population Membrane Permeable-Phenotype (%),U2OS [1]; [9],5%
same,Population Mitochondria Different-Phenotype (%),U2OS [1]; [9],8%
same,Population Mitotic Cells (%),U2OS [1]; [9],63%
same,Population Normal (%),U2OS [1]; [9],94%
same,Population Pyknosed Nuclei (%),U2OS [1]; [9],6%
same,Population Tubulin-Different-Phenotype (%),U2OS [1]; [9],6%
same,Total Cell Count,U2OS [1]; [9],151
same,Population Apoptotic (%),U2OS [1]; [10],44%
same,Population Fragmented Nuclei (%),U2OS [1]; [10],9%
same,Population Healthy Nuclei (%),U2OS [1]; [10],83%
same,Population Hoechst High Intensity Objects (%),U2OS [1]; [10],4%
same,Population Mitochondria Different-Phenotype (%),U2OS [1]; [10],14%
same,Population Mitotic Cells (%),U2OS [1]; [10],55%
same,Population Normal (%),U2OS [1]; [10],95%
same,Population Pyknosed Nuclei (%),U2OS [1]; [10],7%
same,Population Tubulin-Different-Phenotype (%),U2OS [1]; [10],14%
same,Total Cell Count,U2OS [1]; [10],115
same,Population Apoptotic (%),U2OS [1]; [11],61%
same,Population Fragmented Nuclei (%),U2OS [1]; [11],2%
same,Population Healthy Nuclei (%),U2OS [1]; [11],92%
same,Population Hoechst High Intensity Objects (%),U2OS [1]; [11],1%
same,Population Membrane Permeable-Phenotype (%),U2OS [1]; [11],1%
same,Population Mitochondria Different-Phenotype (%),U2OS [1]; [11],9%
same,Population Mitotic Cells (%),U2OS [1]; [11],38%
same,Population Normal (%),U2OS [1]; [11],98%
same,Population Pyknosed Nuclei (%),U2OS [1]; [11],5%
same,Population Tubulin-Different-Phenotype (%),U2OS [1]; [11],10%
same,Total Cell Count,U2OS [1]; [11],142
same,Population Apoptotic (%),U2OS [1]; [12],50%
same,Population Fragmented Nuclei (%),U2OS [1]; [12],7%
same,Population Healthy Nuclei (%),U2OS [1]; [12],84%
same,Population Hoechst High Intensity Objects (%),U2OS [1]; [12],4%
same,Population Membrane Permeable-Phenotype (%),U2OS [1]; [12],10%
same,Population Mitochondria Different-Phenotype (%),U2OS [1]; [12],14%
same,Population Mitotic Cells (%),U2OS [1]; [12],50%
same,Population Normal (%),U2OS [1]; [12],95%
same,Population Pyknosed Nuclei (%),U2OS [1]; [12],8%
same,Population Tubulin-Different-Phenotype (%),U2OS [1]; [12],14%
same,Total Cell Count,U2OS [1]; [12],60
same,Population Apoptotic (%),U2OS [1]; [13],31%
same,Population Fragmented Nuclei (%),U2OS [1]; [13],5%
same,Population Healthy Nuclei (%),U2OS [1]; [13],87%
same,Population Hoechst High Intensity Objects (%),U2OS [1]; [13],2%
same,Population Membrane Permeable-Phenotype (%),U2OS [1]; [13],2%
same,Population Mitochondria Different-Phenotype (%),U2OS [1]; [13],11%
same,Population Mitotic Cells (%),U2OS [1]; [13],68%
same,Population Normal (%),U2OS [1]; [13],97%
same,Population Pyknosed Nuclei (%),U2OS [1]; [13],7%
same,Population Tubulin-Different-Phenotype (%),U2OS [1]; [13],11%
same,Total Cell Count,U2OS [1]; [13],241
same,Population Apoptotic (%),U2OS [1]; [14],16%
same,Population Fragmented Nuclei (%),U2OS [1]; [14],4%
same,Population Healthy Nuclei (%),U2OS [1]; [14],92%
same,Population Hoechst High Intensity Objects (%),U2OS [1]; [14],0%
same,Population Membrane Permeable-Phenotype (%),U2OS [1]; [14],1%
same,Population Mitochondria Different-Phenotype (%),U2OS [1]; [14],17%
same,Population Mitotic Cells (%),U2OS [1]; [14],83%
same,Population Normal (%),U2OS [1]; [14],99%
same,Population Pyknosed Nuclei (%),U2OS [1]; [14],2%
same,Population Tubulin-Different-Phenotype (%),U2OS [1]; [14],19%
same,Total Cell Count,U2OS [1]; [14],147
same,Growth Rate,HEK-293T; [15],0
same,Growth Rate,HEK-293T; [16],1
same,Growth Rate,HEK-293T; [17],0
same,Growth Rate,"HEK-293T; 12 h, replicate number 2, timepoint 12 hours",1
same,Growth Rate,HEK-293T; [18],0
same,Growth Rate,"HEK-293T; 18 h, replicate number 2, timepoint 18 hours",1
same,Growth Rate,HEK-293T; [19],0
same,Growth Rate,"HEK-293T; 24 h, replicate number 2, timepoint 24 hours",1
same,Growth Rate,U2OS [2]; [15],0
same,Growth Rate,U2OS [2]; [16],0
same,Growth Rate,U2OS [2]; [17],1
same,Growth Rate,U2OS [2]; [18],1
same,Growth Rate,U2OS [2]; [19],1
